Experiments:
Assay type in all cases: cell-based
[1] = target: Delta-type opioid receptor (Mus musculus, UniProt P32300); assay: Displacement of [3H]diprenorphine from mouse delta opioid receptor expressed in CHO cells
Outline: (§1)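 Competitive inhibition of [3H]diprenorphine binding to human KOR, rat MOR or mouse DOR stably expressed in CHO cells. Compounds screened at 10 μM; those displacing >50% were tested over a concentration range and Ki calculated from competitive inhibition curves.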

Mu-type opioid receptor = Mu-type opioid receptor (Rattus norvegicus, UniProt P33535); assay: Displacement of [3H]diprenorphine from rat mu opioid receptor expressed in CHO cells; outline: as §1
Mu-type opioid receptor, sequence (P33535 whole entry): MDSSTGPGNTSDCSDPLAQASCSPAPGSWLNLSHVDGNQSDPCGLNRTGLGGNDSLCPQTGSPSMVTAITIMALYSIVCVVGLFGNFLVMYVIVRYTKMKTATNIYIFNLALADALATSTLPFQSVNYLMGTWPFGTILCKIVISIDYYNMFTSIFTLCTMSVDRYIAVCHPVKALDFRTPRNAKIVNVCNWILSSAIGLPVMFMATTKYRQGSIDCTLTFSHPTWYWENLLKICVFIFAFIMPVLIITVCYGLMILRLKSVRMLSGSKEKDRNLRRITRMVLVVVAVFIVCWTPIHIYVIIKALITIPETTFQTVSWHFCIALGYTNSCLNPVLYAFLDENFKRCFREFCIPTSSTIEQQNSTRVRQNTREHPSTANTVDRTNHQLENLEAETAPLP

[2] = target: Kappa-type opioid receptor (Homo sapiens, UniProt P41145); assay: Displacement of [3H]diprenorphine from human kappa opioid receptor expressed in CHO cells; outline: as §1
Kappa-type opioid receptor, sequence (P41145 whole entry): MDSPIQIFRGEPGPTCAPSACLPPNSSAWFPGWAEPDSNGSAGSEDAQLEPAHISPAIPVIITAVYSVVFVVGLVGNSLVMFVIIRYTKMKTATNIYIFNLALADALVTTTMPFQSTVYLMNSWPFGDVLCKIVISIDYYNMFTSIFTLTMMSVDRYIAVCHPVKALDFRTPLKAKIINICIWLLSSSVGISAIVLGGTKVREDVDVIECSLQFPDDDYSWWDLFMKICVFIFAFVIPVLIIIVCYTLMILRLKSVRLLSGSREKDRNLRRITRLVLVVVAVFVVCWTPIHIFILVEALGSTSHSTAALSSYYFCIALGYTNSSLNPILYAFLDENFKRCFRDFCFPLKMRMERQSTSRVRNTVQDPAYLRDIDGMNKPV

[3] = target: D(1A) dopamine receptor (Rattus norvegicus) (UniProt P18901); assay: Displacement of [3H]SCH-23390 from rat HA-tagged D1 dopamine receptor expressed in CHO cells at 10 uM
D(1A) dopamine receptor (Rattus norvegicus), sequence (P18901 whole entry): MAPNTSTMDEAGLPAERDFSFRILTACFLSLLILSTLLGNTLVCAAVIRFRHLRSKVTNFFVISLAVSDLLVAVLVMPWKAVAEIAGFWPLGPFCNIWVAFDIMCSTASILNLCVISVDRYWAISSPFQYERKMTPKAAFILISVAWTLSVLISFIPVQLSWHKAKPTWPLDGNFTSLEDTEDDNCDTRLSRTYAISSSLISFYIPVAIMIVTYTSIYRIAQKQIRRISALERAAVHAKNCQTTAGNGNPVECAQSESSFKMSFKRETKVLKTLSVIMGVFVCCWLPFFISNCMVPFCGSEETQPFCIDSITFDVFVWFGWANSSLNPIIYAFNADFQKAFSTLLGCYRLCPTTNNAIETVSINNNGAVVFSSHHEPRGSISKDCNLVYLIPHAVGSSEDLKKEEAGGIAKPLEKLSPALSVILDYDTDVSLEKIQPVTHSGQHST
Outline: (§2)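 Membranes from CHO cells stably expressing HA-tagged rat D1 receptor; cells grown in DMEM/F12 with 10% fetal calf serum and hygromycin B at 37°C, 5% CO2. Binding: 0.2 nM [3H]SCH23390 in 50 mM Tris-HCl, 1 mM EGTA, pH 7.4, room temperature, 1 h, duplicate. Fluphenazine (10 μM) defined nonspecific binding. Screened at 10 μM; compounds displacing >50% taken to Ki from competition curves.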

D(1A) dopamine receptor = D(1A) dopamine receptor (Rattus norvegicus, UniProt P18901); assay: Displacement of [3H]SCH-23390 from rat HA-tagged D1 dopamine receptor expressed in CHO cells; outline: as §2
D(1A) dopamine receptor, sequence (P18901 whole entry): as above

Delta-type opioid receptor, sequence (P32300 whole entry): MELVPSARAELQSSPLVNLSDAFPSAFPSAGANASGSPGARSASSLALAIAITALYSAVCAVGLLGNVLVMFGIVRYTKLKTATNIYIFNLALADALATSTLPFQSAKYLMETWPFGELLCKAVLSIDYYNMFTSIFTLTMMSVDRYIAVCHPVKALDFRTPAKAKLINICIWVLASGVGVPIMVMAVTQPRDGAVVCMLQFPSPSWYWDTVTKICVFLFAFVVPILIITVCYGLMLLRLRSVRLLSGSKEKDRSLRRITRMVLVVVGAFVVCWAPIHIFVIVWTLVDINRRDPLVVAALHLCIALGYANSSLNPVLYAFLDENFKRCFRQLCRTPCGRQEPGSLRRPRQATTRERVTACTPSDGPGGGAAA

SMILES | Ki [1] [µM] | Ki (Mu-type opioid receptor) [µM] | Ki [2] [µM] | Activity [3] [%] | Ki (D(1A) dopamine receptor) [µM]
CC(C)=CC(O)C/C(C)=C/COc1c2ccoc2cc2oc(=O)ccc12 (centres undefined) [NOTOPTEROL] | > 10 | > 10 | > 10 | > 50 | 1.42
C=C[C@@H](O)C#CC#C[C@@H](O)/C=C\CCCCCCC [FALCARINDIOL] | 1.1 | 1.13 | 2.51 | > 50 | 0.192
CC(C)=CC(O)C/C(C)=C/COc1ccc2ccc(=O)oc2c1 (centres undefined) [ANISOCOUMARIN H] | > 10 | > 10 | 2.6 | – | > 10
